# Most compounds without a hit are left out; they make up all but 2.6% or so of the library.
# XiGFP reactiv: reactivates the inactive X chromosome in mouse fibroblasts | XiGFP mouse fibroblasts, % GFP-positive cells imaging, 3 d; cells co-treated with 5-aza-dC sensitizer; scaled so ellipticine positive control = 100% | activation, % at 7.58 µM | 360,000 compounds, 0.055% hits | AID 743238;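 active = mean normalized replicate activation at least 10% and every replicate at or above 10%; inconclusive = only one of the two criteria met; inactive = mean below 10% and not all replicates reach 10%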;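 also: 0% = median of on-plate neutral control wells and 100% = ellipticine 6 µM median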
#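 System: SV40-immortalized XiGFP fibroblast cells, line 68-5-11 / Incubation: 3-day compound exposure, then 15 min fixation at room temperature / Compound: single concentration per compound, delivered by pin transfer / Buffer or medium: DMEM plus 5-aza-dC sensitizer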
# SR-BI DiI-HDL act: enhances SR-BI lipid uptake from DiI-HDL. CHO ldlA[mSR-BI] cells, DiI-HDL uptake fluorescence, 3 h; 100 = double the neutral-control signal. activation, % at 12.5 µM. 320,000 compounds, 0.096% hits;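 active = mean replicate activation of at least 60% and every replicate at or above 60%; inconclusive = mean or all-replicate condition met, but not both; inactive = mean below 60% and not all replicates reaching 60%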;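 also: 0% = median plate neutral-control signal and 100% = twice that signal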
#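 system = CHO ldlA[mSR-BI] cells, LDL receptor-null, SR-BI overexpressing | medium = Ham's F12 with 0.5% BSA, HEPES 25 mM, pH 7.4 | probe or stimulus = DiI-HDL 10 µg/mL | compound dosing = single-point compound dose | incubation = compound exposure 3 h, 37 °C | technique = DiI fluorescence, bottom read | read-out = cell-associated DiI fluorescence as measure of HDL uptake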
# Ecoli rRNA inh: inhibits bacterial ribosomal RNA function over humanized ribosomes; E. coli WT GFP vs humanized-ribosome RFP mutants, fluorescence, 24 h; active compounds read low; DMSO median 0, no signal -100; GFP signal change (wild-type ribosome), % (concentration not given with the values); 350,000 compounds, 1.6% hits; AID 720706;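 active = significant combined selectivity score with lowered wild-type GFP, culture density cut under 30%, mutant RFP and density less affected; inactive = any of these conditions unmet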
# SR-BI DiI inh: inhibitors of mouse SR-BI mediated HDL lipid uptake; Q61009; ldlA[mSR-BI] CHO cells, DiI-HDL uptake fluorescence, 3 h; inhibition, % at 12.5 µM; 320,000 compounds, 0.96% hits;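 active = mean replicate inhibition of at least 70% and a set share of replicates each scoring 70 or more; inconclusive = meets just one of the two criteria; inactive = fails both criteria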;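 also: 0% = median of neutral control wells and 100% = median of positive control wells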
# dFosB activator: enhances mouse delta FosB homodimer DNA binding | P13346 | purified delta FosB, TAMRA-CDK5 oligo fluorescence polarization; percent of positive-control signal above neutral wells | activation, % at 25 µM | 340,000 compounds, 0.99% hits | AID 493131;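 active = mean activation above about 17%, with every replicate also reaching it, limit read from the data, passing the limit was not always enough; inconclusive = only one of the two conditions met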
# Target sequence (P13346 whole entry, looked up): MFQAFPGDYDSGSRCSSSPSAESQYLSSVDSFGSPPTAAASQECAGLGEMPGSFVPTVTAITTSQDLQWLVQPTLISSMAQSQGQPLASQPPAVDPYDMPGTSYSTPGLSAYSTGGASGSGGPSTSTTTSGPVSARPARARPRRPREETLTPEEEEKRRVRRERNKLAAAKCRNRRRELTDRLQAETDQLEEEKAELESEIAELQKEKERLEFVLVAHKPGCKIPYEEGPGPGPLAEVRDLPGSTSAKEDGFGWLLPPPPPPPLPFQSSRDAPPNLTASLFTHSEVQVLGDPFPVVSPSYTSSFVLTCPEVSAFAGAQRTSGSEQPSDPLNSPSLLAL
# PvdQ acylase: P. aeruginosa PvdQ acylase inhibition | purified PvdQ acylase, fluorescence plate reader | 340,000 compounds, 0.063% hits | inhibition, % at 10 µM; in the data active = inhibition above about 30%, passing the limit was not always enough; inconclusive = no clear call, values can overlap the other calls;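 also: 0% = vehicle neutral wells and 100% = reference inhibitor wells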
# * = called active by the depositor; u = inconclusive; x = not tested or not shown.
SMILES,XiGFP reactiv,SR-BI DiI-HDL act,Ecoli rRNA inh,SR-BI DiI inh,dFosB activator,PvdQ acylase
CNC(=S)N1CCC(Cc2ccccc2)CC1,0.0,1.5,5.3,-1.5,-3.4,-8.9
COC(=O)c1ccc(NC(=O)C2CCCN2S(=O)(=O)c2ccc(F)cc2)cc1 (stereo unspecified),x,-3.9,x,3.9,-1.2,-11.4
O=C(CN1C(=O)C(=O)c2ccccc21)c1ccc(Cl)cc1,-0.1,15.9,0.4,-15.9,-6.4,-8.7
COc1cccc(C(C)NC(=S)NCc2ccc(Cl)cc2)c1 (stereo unspecified),0.3,7.6,-23.5*,-7.6,-1.2,-3.3
Cc1[nH]c2ccccc2c1N=Nc1ccccc1F,1.3,-34.9,-61.6,34.9,-3.3,-15.1
CN(CC(=O)Nc1cccc(Cl)c1)S(=O)(=O)c1ccc2[nH]c(=O)oc2c1,0.0,8.0,-25.0*,-8.1,-1.6,-9.3
c1cc2c(cc1Nc1nc(-c3ccc4c(c3)OCO4)cs1)OCCO2,x,4.1,x,-4.1,-9.9,4.0
C[C@@H]1CN([C@@H](C)CO)C(=O)c2cccc(NC(=O)Nc3ccc4c(c3)OCO4)c2O[C@H]1CN(C)Cc1ccncc1,0.5,x,-10.4,x,x,x
N=c1c(-c2nc3ccccc3[nH]2)cc(C(=O)c2cccs2)nn1-c1ccccc1,x,-61.8,x,61.8,0.2,-7.2
COc1ccc(C)cc1NC(=O)Cn1c(=O)oc2ccccc21,0.2,-10.8,13.2,10.8,18.8*,-17.9
CCC(=O)Nc1ccc(NC(=O)c2oc3ccccc3c2C)cc1,0.2,-46.7,3.7,46.7,4.2,-0.2
COc1cccc(CNC(=O)c2cc3c(c(-c4cccc(-c5cccc(C#N)c5)c4)n2)[C@@H](CCO)N([S@](=O)C(C)(C)C)C3)c1,0.1,x,2.5,x,x,x
CCOC(=O)c1[nH]c2ccc(F)cc2c1NC(=O)c1cc(OC)c(OC)c(OC)c1,x,-71.5,x,71.5*,3.0,-4.9
Fc1ccccc1CNCCC(Cc1ccccc1)c1ccc2c(c1)OCO2 (stereo unspecified),-0.1,28.4,-51.0*,-12.0,-1.7,-2.4
CCOC(=O)Oc1c(OC)cc(C(=O)O[C@@H]2C[C@@H]3CN4CCc5c([nH]c6cc(OC)ccc56)[C@H]4C[C@@H]3[C@H](C(=O)OC)[C@H]2OC)cc1OC,0.2,-69.8,x,69.8,29.3*,1.5
CC(C)N(Cc1nc(-c2ccccc2)no1)C(=O)c1ccc2c(c1)OCO2,x,15.3,-29.3*,-15.3,-7.5,-9.6
CS/C(N)=N/N=C/c1c(O)ccc2ccccc12,-0.1,-22.2,-6.8,22.2,0.6,-4.7
CC(C)CC(=O)Nc1ccc(S(=O)(=O)NCc2ccco2)cc1,x,1.6,3.4,-1.6,-3.4,-8.0
COc1ccc2c(=O)c3c(=O)n(-c4ccccc4)c(-c4ccc(C)cc4)nc3oc2c1,-0.1,-91.6,6.7,91.6*,-14.9,-9.6
O=C(Nc1nc2ccc(Cl)cc2s1)c1ccc(N2CCCCC2)c([N+](=O)[O-])c1,0.1,-79.3,x,79.3*,u,2.2
Cc1cc(C)cc(N=c2c([N+](=O)[O-])nn(-c3ccc(Cl)cc3)n2O)c1,0.0,-80.3,2.5,80.3*,-4.1,3.9
O=C(Nc1ccccc1C(=O)N/N=C/c1ccco1)c1ccc(Cl)cc1,0.1,-9.2,-4.2,9.2,-6.7,0.8
CCCOC(=O)c1c(NC(=O)/C=C/c2cnn(C)c2C)sc(C(=O)OC)c1C,x,-55.1,11.5,55.1,-12.7,-17.0
O=C(NNC1=C(C(=O)C(F)(F)F)CCC1)c1ccccc1Cl,x,-14.2,x,14.2,6.2,-3.4
c1ccc(C(c2ccccc2)c2nc(-c3cccnc3)no2)cc1,x,11.6,-39.5*,-11.6,-1.6,-4.3
O=C(NCCC(=O)N1CCN(S(=O)(=O)c2ccc(F)cc2)CC1)Nc1ccccc1,0.0,28.3,-1.2,-28.3,-7.1,-3.5
CCOC(=O)c1sc2nc(-c3ccco3)c3c(c2c1N)CC(C)(C)OC3,x,-75.4,x,75.4*,-18.3,-2.1
O=C(CCCn1c(=S)[nH]c2ccsc2c1=O)Nc1ccc(F)cc1,0.0,x,-0.1,x,x,x

# Screens as filed in PubChem.
